Converted amounts (≈) assume the structure as drawn.
How the values were obtained:
Assay type in all cases: functional
Staphylococcus aureus = assay: Antimicrobial activity against Staphylococcus aureus ATCC 11632 after 24 hrs by broth microdilution method; conditions: ATCC 11632, 24 h
Outline: (§1)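 Broth microdilution in tubes. Compounds were dissolved at 10 mg in 1 mL DMSO and diluted in Mueller-Hinton Broth for bacteria or Sabouraud Liquid Medium for yeasts and A. niger. Final concentrations were 1–500 µg/mL (1, 2, 4, 8, 16, 31.25, 62.5, 125, 250, 500), with DMSO at most 1% v/v. Inoculum was 10^5 cfu/mL, incubated at 37 °C for 24 h. MIC was the lowest concentration giving complete growth inhibition. Media and media-plus-DMSO served as growth controls.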

Enterococcus faecalis = assay: Antimicrobial activity against Streptococcus faecalis ATCC 14506 after 24 hrs by broth microdilution method; conditions: ATCC 14506, 24 h; outline: as §1
Bacillus subtilis = assay: Antimicrobial activity against Bacillus subtilis ATCC 60511 after 24 hrs by broth microdilution method; conditions: ATCC 60511, 24 h; outline: as §1
Klebsiella pneumoniae = assay: Antimicrobial activity against Klebsiella pneumoniae ATCC 10031 after 24 hrs by broth microdilution method; conditions: ATCC 10031, 24 h; outline: as §1
Escherichia coli = assay: Antimicrobial activity against Escherichia […] after 24 hrs by broth microdilution method; outline: as §1
Pseudomonas aeruginosa = assay: Antimicrobial activity against Pseudomonas aeruginosa ATCC 10145 after 24 hrs by broth microdilution method; conditions: ATCC 10145, 24 h; outline: as §1
Saccharomyces cerevisiae = assay: Antimicrobial activity against Saccharomyces cerevisiae ATCC 9763 after 24 hrs by broth microdilution method; conditions: ATCC 9763, 24 h; outline: as §1
Candida tropicalis = assay: Antimicrobial activity against Candida tropicalis ATCC 1369 after 24 hrs by broth microdilution method; conditions: ATCC 1369, 24 h; outline: as §1
Aspergillus niger = assay: Antimicrobial activity against Aspergillus niger ATCC 6275 after 24 hrs by broth microdilution method; conditions: ATCC 6275, 24 h; outline: as §1
[1] = test system: Mycobacterium tuberculosis; assay: Antitubercular activity against Mycobacterium tuberculosis H37Rv after 21 days by broth dilution assay; conditions: 504 h
Outline: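 H37Rv frozen stock in Middlebrook 7H9 broth with 10% albumin-dextrose-catalase and 0.2% glycerol, thawed and diluted to 10⁵ cfu mL⁻¹. Compounds dissolved in DMSO, diluted in broth (final DMSO 1.3%). U-tubes inoculated, incubated 37 °C for 21 days. Growth scored visually against drug-free and inoculum-free controls and isoniazid. MIC = lowest concentration inhibiting […] of starting population.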

Compound | MIC (Staphylococcus aureus) | MIC (Enterococcus faecalis) | MIC (Bacillus subtilis) | MIC (Klebsiella pneumoniae) | MIC (Escherichia coli) | MIC (Pseudomonas aeruginosa) | MIC (Saccharomyces cerevisiae) | MIC (Candida tropicalis) | MIC (Aspergillus niger) | MIC [1]
CC(C)c1csc(C(=O)N/N=C/c2ccc(N(C)C)cc2)n1 | 250 µg/mL (≈ 790 µM) | 125 µg/mL (≈ 395 µM) | 125 µg/mL (≈ 395 µM) | 125 µg/mL (≈ 395 µM) | 31.2 µg/mL (≈ 98.8 µM) | 31.2 µg/mL (≈ 98.8 µM) | 250 µg/mL (≈ 790 µM) | 125 µg/mL (≈ 395 µM) | 62.5 µg/mL (≈ 198 µM) | 125 µg/mL (≈ 395 µM)
CC(C)c1csc(-c2nnc(S)o2)n1 | 125 µg/mL (≈ 550 µM) | 31.2 µg/mL (≈ 137 µM) | 16 µg/mL (≈ 70.4 µM) | 16 µg/mL (≈ 70.4 µM) | 31.2 µg/mL (≈ 137 µM) | 31.2 µg/mL (≈ 137 µM) | 31.2 µg/mL (≈ 137 µM) | 16 µg/mL (≈ 70.4 µM) | 31.2 µg/mL (≈ 137 µM) | 8 µg/mL (≈ 35.2 µM)
NNC(=O)c1ccncc1 [ISONIAZID] |  |  |  |  |  |  |  |  |  | 0.25 µg/mL (≈ 1.82 µM)
C/C(=N/NC(=O)c1nc(C(C)C)cs1)c1ccc(Br)cc1 | 250 µg/mL (≈ 683 µM) | 250 µg/mL (≈ 683 µM) | 125 µg/mL (≈ 341 µM) | 125 µg/mL (≈ 341 µM) | 250 µg/mL (≈ 683 µM) | 125 µg/mL (≈ 341 µM) | 31.2 µg/mL (≈ 85.3 µM) | 125 µg/mL (≈ 341 µM) | 125 µg/mL (≈ 341 µM) | 31.2 µg/mL (≈ 85.3 µM)
C/C(=N/NC(=O)c1nc(C(C)C)cs1)c1ccc(Cl)cc1 | 125 µg/mL (≈ 388 µM) | 125 µg/mL (≈ 388 µM) | 31.2 µg/mL (≈ 97.1 µM) | 125 µg/mL (≈ 388 µM) | 125 µg/mL (≈ 388 µM) | 125 µg/mL (≈ 388 µM) | 125 µg/mL (≈ 388 µM) | 125 µg/mL (≈ 388 µM) | 125 µg/mL (≈ 388 µM) | 62.5 µg/mL (≈ 194 µM)
CCn1cc(C(=O)O)c(=O)c2cc(F)c(N3CCNCC3)cc21 [NORFLOXACIN] | ≤ 5 µg/mL | ≤ 5 µg/mL | ≤ 1 µg/mL | ≤ 1 µg/mL | ≤ 1 µg/mL | ≤ 5 µg/mL |  |  |  | 
CC(C)=NNC(=O)c1nc(C(C)C)cs1 | 250 µg/mL (≈ 1110 µM) | 125 µg/mL (≈ 555 µM) | 125 µg/mL (≈ 555 µM) | 125 µg/mL (≈ 555 µM) | 125 µg/mL (≈ 555 µM) | 125 µg/mL (≈ 555 µM) | 500 µg/mL (≈ 2220 µM) | 125 µg/mL (≈ 555 µM) | 500 µg/mL (≈ 2220 µM) | 125 µg/mL (≈ 555 µM)
O=C(O)c1cn(C2CC2)c2cc(N3CCNCC3)c(F)cc2c1=O [CIPROFLOXACIN] | ≤ 5 µg/mL | ≤ 5 µg/mL | ≤ 1 µg/mL | ≤ 1 µg/mL | ≤ 1 µg/mL | ≤ 5 µg/mL |  |  |  | 
CC(=O)N1N=C(c2nc(C(C)C)cs2)OC1c1ccc([N+](=O)[O-])cc1 (stereo not drawn) | 125 µg/mL (≈ 347 µM) | 125 µg/mL (≈ 347 µM) | 250 µg/mL (≈ 694 µM) | 125 µg/mL (≈ 347 µM) | 250 µg/mL (≈ 694 µM) | 125 µg/mL (≈ 347 µM) | 500 µg/mL (≈ 1390 µM) | 125 µg/mL (≈ 347 µM) | 31.2 µg/mL (≈ 86.7 µM) | 62.5 µg/mL (≈ 173 µM)
C/C(=N/NC(=O)c1nc(C(C)C)cs1)c1ccc(C)cc1 | 250 µg/mL (≈ 829 µM) | 125 µg/mL (≈ 415 µM) | 250 µg/mL (≈ 829 µM) | 125 µg/mL (≈ 415 µM) | 250 µg/mL (≈ 829 µM) | 250 µg/mL (≈ 829 µM) | 125 µg/mL (≈ 415 µM) | 250 µg/mL (≈ 829 µM) | 500 µg/mL (≈ 1660 µM) | 125 µg/mL (≈ 415 µM)
CC(=O)N1N=C(c2nc(C(C)C)cs2)OC1c1cccc(Cl)c1Cl (stereo not drawn) | 125 µg/mL (≈ 325 µM) | 16 µg/mL (≈ 41.6 µM) | 16 µg/mL (≈ 41.6 µM) | 125 µg/mL (≈ 325 µM) | 125 µg/mL (≈ 325 µM) | 31.2 µg/mL (≈ 81.3 µM) | 16 µg/mL (≈ 41.6 µM) | 16 µg/mL (≈ 41.6 µM) | 31.2 µg/mL (≈ 81.3 µM) | 62.5 µg/mL (≈ 163 µM)
CC(=O)N1N=C(c2nc(C(C)C)cs2)OC1c1ccccc1 (stereo not drawn) | 125 µg/mL (≈ 396 µM) | 62.5 µg/mL (≈ 198 µM) | 31.2 µg/mL (≈ 99.1 µM) | 62.5 µg/mL (≈ 198 µM) | 62.5 µg/mL (≈ 198 µM) | 16 µg/mL (≈ 50.7 µM) | 31.2 µg/mL (≈ 99.1 µM) | 16 µg/mL (≈ 50.7 µM) | 16 µg/mL (≈ 50.7 µM) | 31.2 µg/mL (≈ 99.1 µM)
CC(C)c1csc(C(=O)NN)n1 | 250 µg/mL (≈ 1350 µM) | 125 µg/mL (≈ 675 µM) | 250 µg/mL (≈ 1350 µM) | 250 µg/mL (≈ 1350 µM) | 125 µg/mL (≈ 675 µM) | 125 µg/mL (≈ 675 µM) | 250 µg/mL (≈ 1350 µM) | 500 µg/mL (≈ 2700 µM) | 125 µg/mL (≈ 675 µM) | 125 µg/mL (≈ 675 µM)
